Source: PubChem
Only some compounds are listed: those with a hit (about 1.9% of all), similar ones and a draw of the others.
Hck-Nef inh: inhibitors of Nef-activated human Hck kinase, primary screen, biochemical, Z-Lyte FRET, 384-well, Hck-YEEI. Recombinant Hck-YEEI plus Nef, Z-Lyte FRET kinase assay. hit rate 0.68% among 220,000. AID 463187, 2010. inhibition, % at 20 µM;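 active = Hck-Nef kinase inhibition above about 50%, limit read from the data; inactive = inhibition below that limit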
Target sequence (P08631 whole entry, looked up): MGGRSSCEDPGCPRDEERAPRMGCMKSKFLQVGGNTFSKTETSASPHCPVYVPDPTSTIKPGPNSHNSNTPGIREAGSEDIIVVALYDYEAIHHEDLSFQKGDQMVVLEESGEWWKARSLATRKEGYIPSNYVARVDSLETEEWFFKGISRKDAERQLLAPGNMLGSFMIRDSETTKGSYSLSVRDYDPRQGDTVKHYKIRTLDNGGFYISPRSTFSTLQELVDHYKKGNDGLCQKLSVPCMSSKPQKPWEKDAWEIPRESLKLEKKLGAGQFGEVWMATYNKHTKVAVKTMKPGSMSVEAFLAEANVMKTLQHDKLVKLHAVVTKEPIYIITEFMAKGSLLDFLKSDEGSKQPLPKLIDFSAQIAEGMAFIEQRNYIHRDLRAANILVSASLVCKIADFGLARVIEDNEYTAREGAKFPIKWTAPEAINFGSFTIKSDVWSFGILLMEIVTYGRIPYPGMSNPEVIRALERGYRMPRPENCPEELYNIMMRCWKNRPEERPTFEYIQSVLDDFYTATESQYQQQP
Runt-SMMHC FRET: inhibitors of RUNX1 Runt–CBFb-SMMHC binding, primary screen, biochemical, FRET, Cerulean-Runt, Venus-CBFb-SMMHC, uHTS | Runt-related transcription factor 1 (Homo sapiens) + Core-binding factor subunit beta … | inhibition, % at 20 µM | hit rate 0.74% among 220,000 | Cerulean-Runt/Venus-CBFb-SMMHC FRET ratio 530/480, 1 h | AID 1434, 2008;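 active = mean inhibition across duplicate retests at 20 µM reaching about 50%, limit read from the data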;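 note: inhibitors lower the FRET ratio by blocking Runt binding to CBFb-SMMHC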
Runt-CBFb FRET: inhibitors of RUNX1 Runt–CBFb binding, primary screen, biochemical, FRET, Cerulean-Runt, Venus-CBFb, uHTS; Runt-related transcription factor 1 (Homo sapiens) + Core-binding factor subunit beta …; Cerulean-Runt/Venus-CBFb FRET ratio 530/480, 1 h; inhibition, % at 20 µM; hit rate 0.46% among 220,000; AID 1496, 2009;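 active = inhibition over about 50% at 20 µM in the single-dose screen, limit read from the data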
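Schedule: protein complex preformed 1 h, compound exposure 1 h, room temperature, dark; test system: Cerulean-labeled Runt domain protein; amount: 100 nM per protein; buffer or medium: Tris 50 mM pH 7.5, KCl, K2SO4, 0.01% BSA; read-out: loss of energy transfer signal; detection: FRET fluorescence; controls: 5 µM unlabeled CBFb as full-inhibition high control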
RanGTP-Imp inh: inhibitors of RanGTP-importin-beta interaction, primary screen, biochemical, FRET, CFP-Ran, YFP-importin-beta, homogeneous; cell-free CFP-Ran/YFP-importin-beta FRET ratio; Ran GTPase (GTP-bound) - importin-beta complex; AID 2216, 2009; hit rate 1.1% among 300,000; inhibition, % (no concentration beside the values);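 active = more than half of the replicate wells show a fall in the fluorescence ratio signal beyond about 16%, limit read from the data, passing the limit was not always enough; inconclusive = exactly half of the replicate wells pass the set limit; inactive = fewer than half of replicates pass the limit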
Hck Nef conf: retest of Hck:Nef kinase inhibitor hits, confirmation, biochemical, Z-Lyte FRET, 384-well, p-Tyr peptide counterscreen; hit rate 28% among 1,300; Recombinant Hck-YEEI:Nef, Z-Lyte FRET kinase assay; calls only at 10 µM; shares compounds with Hck-Nef inh;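 active = average inhibition of at least 50%, with Z-scores no higher than 3 in both the phospho-tyrosine peptide and fluorescence counterscreens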
Numbers stand for hits; – = inactive; ? = inconclusive; · = no result given; + = active, no number.

SMILES	Hck-Nef inh	Runt-SMMHC FRET	Runt-CBFb FRET	RanGTP-Imp inh	Hck Nef conf
CCc1cccc(CC)c1N(COC)C(=O)Cn1c(C(C)O)nc2ccccc21 (stereo unspecified)	–	–	–	–	·
Cc1ccc2[nH]cc(CCNC(=O)C3CCCO3)c2c1 (stereo unspecified)	·	·	·	–	·
COc1cc(/C=C(/C#N)C(=O)Nc2ccccc2)ccc1OCc1ccc(C(=O)O)cc1	138	–	–	·	+
COc1cc2oc(-c3ccc(O)cc3)cc(=O)c2c(OC)c1O	–	–	–	–	·
N#Cc1c(NCCN)nc(NCc2ccccc2)c2c1CCN(Cc1ccccc1)C2	–	·	–	·	·
O=C(CNS(=O)(=O)c1ccc(Br)cc1)N1CCOCC1	–	–	–	–	·
Cc1oc2c(CN(C)C)c(O)ccc2c(=O)c1-c1cscn1	–	–	–	?	·
COC(=O)Cc1[nH]n(-c2nc3ccccc3s2)c(=O)c1C(C)=Nc1ccc(Cl)cc1	63.7	–	–	–	–
Cc1ccc(C(=O)Nc2ncc(C)s2)o1	–	–	–	–	·
CCOC(=O)c1cc2c(=O)n3ccccc3nc2n(C(C)C)c1=NC(=O)c1c(-c2ccccc2Cl)noc1C	–	87.5	82.1	–	·
Cc1ccc(-n2nc3c(=O)n(C(C)C(=O)NCCC4=CCCCC4)nc(C)c3c2C)cc1 (stereo unspecified)	·	·	·	–	·
O=C(O)c1ccc(N2C(=O)/C(=C/c3ccc(-c4ccc([N+](=O)[O-])cc4)o3)C=C2c2ccccc2)cc1	72	–	–	–	+
O=C(OCC(=O)N1CCN(C(=O)c2ccco2)CC1)c1cc(-c2ccc(Cl)c(Cl)c2Cl)nc2ccccc12	50	–	–	–	+
Cn1cccc1-c1nc2ccccc2[nH]1	–	–	–	–	·
O=C(CN1C(=O)COc2ccccc2C1=O)c1ccc2c(c1)OCCO2	·	·	·	–	·
CCOc1ccccc1NC(=O)CCS(=O)(=O)c1ccc2c(c1)CCN2C(C)=O	·	·	·	–	·
Cc1ccc(NC(=O)Nc2sc(=S)n(C)c2C)cc1	92	–	–	–	–
Cc1nc([N+](=O)[O-])c(Sc2nc3ccccc3n2C)n1Cc1ccccc1	–	–	–	–	·
Cc1ccc2nc3c(cc2c1)c(NC(=O)c1ccco1)nn3CC(C)C	–	81.2	–	78.4	·
Cc1ccc(O)c(C(=O)c2cnn(C(=O)Cc3csc(C)n3)c2)c1	74.3	–	–	·	+
O=c1cc(-c2ccc(O)c(O)c2)oc2cc(O)c(C3OC(CO)C(O)C(O)C3O)c(O)c12 (stereo unspecified)	–	–	–	–	·
CCn1c(=O)n(CC(=O)Nc2cccc(OC)c2)c(=O)c2ccccc21	–	–	–	–	·
O=C(Nc1nccs1)c1cccc(N2C(=O)c3cccc4c([N+](=O)[O-])ccc(c34)C2=O)c1	52	–	–	–	+
O=C(Cn1nnc(-c2ccc(NC(=O)c3ccccc3F)cc2)n1)NCc1ccc(F)cc1	61	–	–	–	–
NCCS(=O)(=O)O	·	·	·	–	·
SMILES	Hck-Nef inh	Runt-SMMHC FRET	Runt-CBFb FRET	RanGTP-Imp inh	Hck Nef conf
Cc1ccc(S(=O)(=O)NNC(=O)C(O)(c2ccccc2C)c2ccccc2C)cc1	–	–	–	–	·
Cn1c(O)c(N=NC(=O)c2ccccc2O)c2ccccc21	–	–	–	–	·
O=c1[nH][nH]c2c(N=Cc3ccccc3O)ccc(F)c12	59.7	–	–	·	–
Cc1cccc(Cc2nnc(CCC(=O)N(C)Cc3ccncc3C)o2)c1	84	–	–	?	–
Cc1cc(C)c2cc(CN(CCO)Cc3nnnn3Cc3ccccc3)c(=O)[nH]c2c1	85.1	–	–	–	–
COc1cc(NC(=O)c2cccs2)c(OC)cc1NC(=O)CCC(=O)Nc1ccc2ncccc2c1	65	–	–	–	–
Cc1cc(C(=O)O)ccc1-c1ccc(CO)o1	–	–	–	–	·
O=c1cc(N2CCCCC2)c(-c2ccccc2)nn1Cc1c(Cl)cccc1Cl	–	–	–	–	·
COc1ccc(C(=O)Nc2cc(C(F)(F)F)ccc2Cl)cc1OC	–	–	–	–	·
O=C(N/N=C/c1ccc([N+](=O)[O-])o1)c1cc(-c2ccc(-c3ccccc3)cc2)nc2ccccc12	197.5	–	–	–	–
O=C(CCc1ccccc1)c1c(O)cc(O)cc1O	68.5	–	–	–	–
C(=N\Nc1ccccn1)/c1c[nH]c2ccccc12	51.5	–	–	–	–
OC(CNCC(c1ccc(Cl)cc1Cl)c1c[nH]c2ccccc12)c1ccccc1 (stereo unspecified)	–	–	–	–	·
Cc1nccc(-c2sc(-c3cccs3)nc2C)n1	86	–	–	–	–
O=c1cc(CCl)nc2sc3ccccc3n12	60.6	–	–	–	–
C(=C\c1ccco1)/c1ccc2ccccc2n1	54	–	–	–	–
Cc1c(C)n(Cc2ccccc2)c2ccc(C(=O)NCCCN3CCOCC3)cc12	·	·	·	–	·
CCSc1nc2c(cnn2-c2ccccc2)c(=O)n1N	58.9	–	–	–	+
O=C(C1=NN[C@@H]2C(=O)N(c3cccc(C(F)(F)F)c3)C(=O)[C@H]12)c1cnccn1	52	–	–	–	–
CC(C)n1cnc2c(NCc3ccccc3)nc(NCc3ccccc3)nc21	–	–	–	–	·
Fc1cccc(Cl)c1CSc1nnc(CN2CCOCC2)n1-c1ccccc1	95.9	–	–	–	–
CCC[C@@H](NS(=O)(=O)c1ccc(C)cc1)C(=O)Oc1ccc2c3c(c(=O)oc2c1)CCC3	–	–	–	–	·
